This note sets out measurements from ChEMBL document CHEMBL4007513, “Synthesis and Biological Evaluation of the First Triple Inhibitors of Human Topoisomerase 1, Tyrosyl-DNA Phosphodiesterase 1 (Tdp1), and Tyrosyl-DNA Phosphodiesterase 2 (Tdp2)” (J Med Chem, 2017).

Data set [1] has as its target T1, DNA topoisomerase 1 (Homo sapiens) (UniProt P11387).
T1 sequence (whole entry): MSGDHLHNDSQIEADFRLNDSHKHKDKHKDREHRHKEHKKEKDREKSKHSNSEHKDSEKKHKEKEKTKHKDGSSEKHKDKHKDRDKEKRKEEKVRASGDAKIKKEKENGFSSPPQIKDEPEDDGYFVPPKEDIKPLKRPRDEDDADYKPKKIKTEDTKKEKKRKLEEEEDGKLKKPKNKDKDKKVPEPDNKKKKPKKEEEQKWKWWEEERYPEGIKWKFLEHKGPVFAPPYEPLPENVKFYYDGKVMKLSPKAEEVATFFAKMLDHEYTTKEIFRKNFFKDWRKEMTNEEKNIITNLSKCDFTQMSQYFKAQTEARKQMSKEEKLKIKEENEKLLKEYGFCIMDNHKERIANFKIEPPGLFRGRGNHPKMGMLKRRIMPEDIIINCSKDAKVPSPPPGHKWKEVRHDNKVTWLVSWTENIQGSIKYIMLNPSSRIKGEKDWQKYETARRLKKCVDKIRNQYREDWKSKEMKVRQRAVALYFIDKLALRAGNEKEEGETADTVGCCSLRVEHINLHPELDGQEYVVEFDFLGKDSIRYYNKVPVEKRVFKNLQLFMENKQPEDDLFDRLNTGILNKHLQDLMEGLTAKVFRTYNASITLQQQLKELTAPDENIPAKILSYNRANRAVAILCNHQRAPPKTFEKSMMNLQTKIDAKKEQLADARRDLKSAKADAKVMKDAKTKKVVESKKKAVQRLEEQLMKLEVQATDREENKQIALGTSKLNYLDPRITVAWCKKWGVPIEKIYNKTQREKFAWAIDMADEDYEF
Kind of data set: Inhibition of recombinant Top1 (unknown origin) assessed as increase in [32P]-DNA breaks at 0.1 to 100 uM after 20 mins by PAGE analysis. The essentials: (§1)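 The substrate was a 3′-32P 117-bp oligonucleotide holding Top1 cleavage sites, at about 2 nM, with recombinant Top1. Compounds were tested at 0.1, 1.0, 10 and 100 μM. Reactions were stopped with 0.5% SDS and run on 20% denaturing PAGE.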

Data set [2] concerns the target T2, Tyrosyl-DNA phosphodiesterase 2 (Homo sapiens, UniProt O95551).
T2 sequence (O95551 whole entry): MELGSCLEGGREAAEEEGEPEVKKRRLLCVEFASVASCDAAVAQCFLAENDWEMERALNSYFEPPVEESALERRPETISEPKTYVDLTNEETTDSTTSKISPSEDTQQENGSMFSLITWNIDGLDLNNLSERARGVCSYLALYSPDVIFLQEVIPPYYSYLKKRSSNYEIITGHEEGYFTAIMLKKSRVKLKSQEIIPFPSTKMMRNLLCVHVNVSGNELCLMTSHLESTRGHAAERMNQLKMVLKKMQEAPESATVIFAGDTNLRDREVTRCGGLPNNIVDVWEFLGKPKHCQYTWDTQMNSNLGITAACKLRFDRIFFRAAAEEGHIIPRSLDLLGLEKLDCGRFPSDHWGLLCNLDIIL
The data set can be described thus: (§2) Inhibition of recombinant human Tdp2 assessed as decrease in alpha 32P-cordycepin-3'-labeled DNA breaks after 15 mins by PAGE analysis. In a few lines: (§3)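 The substrate was the 18-mer single-stranded TY18 oligo, α32P-cordycepin-3′-labeled, at 1 nM, with 25 pM recombinant human Tdp2. Products were run on 16% denaturing PAGE.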

The target in data set [3] is T3, Tyrosyl-DNA phosphodiesterase 2 (Homo sapiens) (UniProt O95551).
T3 sequence (whole entry): T2 sequence (O95551 whole entry)
The data set is described as §2. The essentials: as §3

For data set [4], the system named is UACC-62. Kind of data set: Cytotoxicity against human UACC62 cells after 48 hrs by SRB assay. It counts as functional. The conditions noted are these: UACC-62, 48 h. The essentials:
(§4)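 NCI-60 human cancer cell line screen. Five-concentration testing across 0.01 to 100 μM, done only for compounds selected from a one-concentration preliminary test. Read-out was GI50.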
A general note: The SRB assay estimates cell density from bound dye.

Data set [5] addresses T1, DNA topoisomerase 1 (Homo sapiens). Kind of data set: Suppressor activity at recombinant Top1 (unknown origin) assessed as decrease in [32P]-DNA breaks at 100 uM after 20 mins by PAGE analysis. The essentials: as §1
The subject of data set [6] is MCF7. The data set can be described thus: Cytotoxicity against human MCF7 cells after 48 hrs by SRB assay. The conditions noted are these: MCF7, 48 h. It counts as functional. The essentials: as §4
For data set [7], the system named is HOP-62. Kind of data set: Cytotoxicity against human HOP62 cells after 48 hrs by SRB assay. It counts as functional. Particulars: HOP-62, 48 h. The essentials:
as §4

The test system of data set [8] is OVCAR-3. The data set can be described thus: Cytotoxicity against human OVCAR3 cells after 48 hrs by SRB assay. It counts as functional. The conditions noted are these: OVCAR-3, 48 h. In a few lines: as §4
The target of data set [9] is T1, DNA topoisomerase 1 (Homo sapiens). The data set can be described thus: Poison activity at recombinant Top1 (unknown origin) assessed as inhibition of [32P]-DNA religation in drug-DNA-Top1 ternary complex at 0.1 to 10 uM after 20 mins by PAGE analysis. The essentials:
as §1

The test system of data set [10] is PBMC. Kind of data set: Induction of DNA damage in human PBMC assessed as formation of gamma-H2AX foci at 100 to 1000 nM after 2 hrs by DAPI staining-based confocal microscopy. It counts as cell-based. The conditions noted are these: 1 µM. In a few lines:
(§5)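 Freshly purified human PBMCs (from healthy donors) or CCRF-CEM leukemia cells were used at 2 mil/mL in RPMI 1640 with 10% FBS, penicillin and streptomycin. Cells were dosed at 100 nM and 1 μM for 2 h at 37 °C. They were then fixed in 2% paraformaldehyde, cytospun and blocked in 5% BSA. Staining used anti-γ-H2AX with an Alexa 488 secondary and DAPI, and foci were imaged by confocal microscopy.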

The target of data set [11] is Tyrosyl-DNA phosphodiesterase 1 (Homo sapiens, UniProt Q9NUW8). Kind of data set: Inhibition of recombinant Tdp1 (unknown origin) assessed as decrease in hydrolysis of phosphodiester linkage between tyrosine residue and the 3' end of 5'-[32P]-DNA after 15 mins by PAGE analysis. The essentials: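 The substrate was 5′-32P single-stranded oligo N14Y carrying a 3′-phosphotyrosine, at 1 nM, with 10 pM recombinant Tdp1. Products were run on 16% denaturing PAGE with phosphorimaging.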
Chain of Tyrosyl-DNA phosphodiesterase 1 (Q9NUW8 whole entry): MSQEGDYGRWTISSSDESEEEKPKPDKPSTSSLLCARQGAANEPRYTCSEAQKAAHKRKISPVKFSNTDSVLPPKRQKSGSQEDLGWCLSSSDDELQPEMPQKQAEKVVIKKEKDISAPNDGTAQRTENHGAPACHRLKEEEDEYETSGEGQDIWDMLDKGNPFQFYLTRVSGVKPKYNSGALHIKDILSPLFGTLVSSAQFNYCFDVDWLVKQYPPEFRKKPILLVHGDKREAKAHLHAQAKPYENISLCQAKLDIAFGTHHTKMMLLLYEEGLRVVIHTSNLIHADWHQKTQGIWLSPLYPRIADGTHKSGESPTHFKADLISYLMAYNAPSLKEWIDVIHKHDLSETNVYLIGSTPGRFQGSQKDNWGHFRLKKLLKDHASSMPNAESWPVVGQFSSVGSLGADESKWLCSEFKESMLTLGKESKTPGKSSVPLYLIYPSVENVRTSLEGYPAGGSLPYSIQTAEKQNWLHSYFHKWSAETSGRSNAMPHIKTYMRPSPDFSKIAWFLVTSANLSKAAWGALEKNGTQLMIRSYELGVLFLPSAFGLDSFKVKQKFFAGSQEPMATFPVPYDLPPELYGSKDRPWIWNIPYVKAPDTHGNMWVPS

For data set [12], the system named is CCRF-CEM. Kind of data set: Induction of DNA damage in human CCRF-CEM cells assessed as formation of gamma-H2AX foci at 100 to 1000 nM after 2 hrs by DAPI staining-based confocal microscopy. It counts as functional, cell-based. The essentials: as §5
The subject of data set [13] is SF-539. The data set can be described thus: Cytotoxicity against human SF539 cells after 48 hrs by SRB assay. It counts as functional. The conditions noted are these: SF-539, 48 h. The essentials: as §4
The subject of data set [14] is SN12C. Kind of data set: Cytotoxicity against human SN12C cells after 48 hrs by SRB assay. It counts as functional. The essentials:
as §4

Data set [15] has as its target T1, DNA topoisomerase 1 (Homo sapiens). Kind of data set: Inhibition of recombinant Top1 (unknown origin) assessed as increase in [32P]-DNA breaks at 1 uM after 20 mins by PAGE analysis. The essentials: as §1

pIC50: −log10 of the molar value. Active and inactive are the calls of the source. The calls are words filed in the database; no cut-off is given here.

In the case of `COc1cnc2c(c1)C(=O)c1c-2n(CCCNC2=NCCS2)c(=O)c2cc([N+](=O)[O-])ccc12`, the inhibition entry in data set [1] is “Active”. Besides, the pIC50 (usually the negative decadic logarithm of the IC50, by convention in mol/L) in data set [2] was 4.43 to 4.92; in data set [11], 4.92 to 6.00. For the same compound, the inhibition result in data set [3] and in [11] was “Dose-dependent effect” throughout. Moreover, the GI50 (commonly the concentration at which growth is held to half of that of the control) was under 10 nM in data set [4]; under 10 nM in data set [6]; 14 nM in [7]; 137 nM in data set [8]; 36 nM in data set [13]; under 10 nM in data set [14]. For the same compound, the outcome in data set [5], in data set [9] and in data set [12] was Active. In addition, in [10], the Activity entry is given as “Non-Toxic”.
Consider `COc1cc2c3c(n(CCCNCCO)c(=O)c2cc1OC)-c1cc2c(cc1C3=O)OCO2` [LMP-744], for which the pIC50 was 4.92 to 6.00 in data set [2] and 3.95 to 4.92 in data set [11]. The inhibition result in data set [15] is “Active”. The compound further showed a GI50 in data set [13] of 40 nM.
